In series [1] the target is T1, Serine/threonine-protein kinase D1 (Homo sapiens, UniProt Q15139).
T1 sequence (Q15139 whole entry): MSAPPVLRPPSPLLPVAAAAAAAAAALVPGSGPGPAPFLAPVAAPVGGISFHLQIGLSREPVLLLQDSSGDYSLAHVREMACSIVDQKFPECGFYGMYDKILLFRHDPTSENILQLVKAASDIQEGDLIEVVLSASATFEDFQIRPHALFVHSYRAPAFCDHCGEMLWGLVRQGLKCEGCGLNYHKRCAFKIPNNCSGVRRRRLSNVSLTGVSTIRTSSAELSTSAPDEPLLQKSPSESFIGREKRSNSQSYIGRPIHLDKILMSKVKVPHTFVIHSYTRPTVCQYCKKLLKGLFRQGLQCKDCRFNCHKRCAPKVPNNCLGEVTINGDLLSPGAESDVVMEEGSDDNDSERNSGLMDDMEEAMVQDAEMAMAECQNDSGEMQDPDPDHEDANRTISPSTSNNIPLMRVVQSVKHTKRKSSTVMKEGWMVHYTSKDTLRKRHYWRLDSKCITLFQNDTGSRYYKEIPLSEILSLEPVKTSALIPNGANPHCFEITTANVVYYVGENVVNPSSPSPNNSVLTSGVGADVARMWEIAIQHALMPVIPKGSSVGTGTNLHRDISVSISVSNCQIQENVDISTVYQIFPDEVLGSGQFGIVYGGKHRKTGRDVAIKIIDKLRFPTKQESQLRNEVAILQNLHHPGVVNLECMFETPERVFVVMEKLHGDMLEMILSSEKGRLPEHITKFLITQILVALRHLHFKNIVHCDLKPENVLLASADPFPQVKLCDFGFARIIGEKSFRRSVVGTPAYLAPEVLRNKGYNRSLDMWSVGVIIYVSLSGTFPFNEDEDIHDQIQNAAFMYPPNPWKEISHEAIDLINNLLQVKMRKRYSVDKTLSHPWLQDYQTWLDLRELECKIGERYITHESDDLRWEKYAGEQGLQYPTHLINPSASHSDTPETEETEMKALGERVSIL
Description: Inhibition of PKD1 by TR-FRET assay. In short, it runs like this: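 Full-length wild-type PKD1 expressed and purified from Sf9 cells, 0.2 μg/mL, in 35 mM Tris-HCl pH 7.5, 5 mM MgCl2, 0.02% Tween-20, 20 μM ATP, 1 mM DTT. Reaction started with 2 μM biotinylated syntide-2 and run 50 min at room temperature. Stopped with EDTA plus europium anti-rabbit IgG, anti-phospho-syntide-2 antibody and streptavidin-APC. LANCE TR-FRET 665/615 ratio read after 1 h. 11-point curves in triplicate gave IC50.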
A general note: TR-FRET usually uses a lanthanide donor and a delayed reading to cut background.

Series [2] deals with T1, Serine/threonine-protein kinase D1. Description: Inhibition of PKD1 assessed as inhibition of HDAC5 neuclear export. Summed up: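 Neonatal rat ventricular myocytes infected with adenovirus encoding GFP-HDAC5 and plated on gelatin-coated wells. Cells exposed to compound and stimulated with PGF2α for 2 h, then fixed. Cytoplasmic versus nuclear GFP intensity quantified by high-content imaging.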

The target of series [3] is T2, Serine/threonine-protein kinase D2 (Homo sapiens, UniProt Q9BZL6).
T2 sequence (Q9BZL6 whole entry): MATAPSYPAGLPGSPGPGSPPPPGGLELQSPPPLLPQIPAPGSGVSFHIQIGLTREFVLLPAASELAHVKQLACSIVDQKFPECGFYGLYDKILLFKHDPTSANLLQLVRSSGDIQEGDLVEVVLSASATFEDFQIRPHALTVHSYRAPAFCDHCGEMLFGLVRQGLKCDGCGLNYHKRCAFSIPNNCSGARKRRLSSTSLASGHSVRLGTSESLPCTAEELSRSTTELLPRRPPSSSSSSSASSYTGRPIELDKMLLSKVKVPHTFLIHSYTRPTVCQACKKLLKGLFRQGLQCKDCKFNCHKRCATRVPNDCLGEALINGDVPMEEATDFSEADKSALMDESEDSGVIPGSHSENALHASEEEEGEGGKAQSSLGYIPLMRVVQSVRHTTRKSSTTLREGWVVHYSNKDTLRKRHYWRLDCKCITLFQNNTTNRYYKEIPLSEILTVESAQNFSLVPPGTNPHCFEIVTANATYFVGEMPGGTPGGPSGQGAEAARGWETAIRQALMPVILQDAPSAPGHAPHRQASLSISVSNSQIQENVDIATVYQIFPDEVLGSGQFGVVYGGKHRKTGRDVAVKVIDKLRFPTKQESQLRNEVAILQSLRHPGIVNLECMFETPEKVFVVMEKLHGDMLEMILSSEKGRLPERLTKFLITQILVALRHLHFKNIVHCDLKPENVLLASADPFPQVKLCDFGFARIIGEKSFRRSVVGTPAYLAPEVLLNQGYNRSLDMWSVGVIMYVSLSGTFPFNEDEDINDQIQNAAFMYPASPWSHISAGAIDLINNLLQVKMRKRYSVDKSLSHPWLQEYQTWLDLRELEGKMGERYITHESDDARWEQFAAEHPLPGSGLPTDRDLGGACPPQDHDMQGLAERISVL
Description: Inhibition of PKD2 by TR-FRET assay.

Series [4] in a line: AUC (0 to 8 hrs) in Sprague-Dawley rat at 5 mg/kg, po. Particulars: plasma. Further details: time < 8 hr, dose 5 mg/kg, route oral. The class given is ADME, organism-based.
Series [5] can be described thus: Oral bioavailability in Sprague-Dawley rat at 5 mg/kg. In kind it is ADME, organism-based. Particulars: in vivo. Summed up:
(§1)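 Rats dosed iv 2 mg/kg (n = 2) or po 5 mg/kg (n = 3) in 10% NMP, 10% Cremophor, 80% pH 4.63 buffer. PK parameters derived from iv dosing, reported as mean ± SD.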

Series [6] is described as follows: Cmax in rats after 5 mg/kg oral dose. The class given is ADME, organism-based. Further details: dose 5 mg/kg, route oral. The following applies: Sprague-Dawley, rat, in vivo.
Series [7] in a line: Volume of distribution at steady state in Sprague-Dawley rat at 2 mg/kg, iv and 5 mg/kg, po. The class given is ADME, organism-based. Particulars: in vivo, read-out: Vdss. In short, it runs like this: as §1
Series [8] in a line: Clearance in Sprague-Dawley rat at 2 mg/kg, iv and 5 mg/kg, po. In kind it is ADME, organism-based. Particulars: in vivo. In short, it runs like this: as §1
Series [9] is described as follows: Half life in rats after 2 mg/kg intravenous dose. Set-up: dose 2 mg/kg, route intravenous. In kind it is ADME, organism-based. The following applies: Sprague-Dawley, rat, in vivo. In short, it runs like this:
as §1

This is an account of results in ChEMBL document CHEMBL1212911, “Identification of potent and selective amidobipyridyl inhibitors of protein kinase D” (J Med Chem, 2010).

As to `NC(=O)c1cc(-c2ccnc(NC3CCCCC3)c2)nc(N2CCOCC2)c1`, the IC50 (usually the point on the concentration scale where inhibition reaches its midpoint) in [1] is > 1000 nM.
For `CCNc1cc(-c2cc(C(N)=O)cc(N3CCNCC3)n2)ccn1`, the EC50 – broadly, the concentration that produces a half-maximal response – in series [2] is > 1000 nM. Also, the IC50 in series [1] came to 4 nM; in series [3], 31 nM.
`CC1(C)CN(c2cc(C(N)=O)cc(-c3ccnc(NC4CCCCC4)c3)n2)CCN1`: the EC50 in [2] is > 1000 nM. For the same compound, the values for the IC50 in series [1] and in series [3] were 55 nM and 427 nM, respectively.
The corresponding values for `CN1CCN(c2cc(C(N)=O)cc(-c3ccnc(NC4CCCCC4)c3)n2)CC1` are 752 nM, 25 nM and 238 nM.
Taken in the same sequence, the figures for `Cn1ccc(Nc2cc(-c3cc(C(N)=O)cc(N4CCNCC4)n3)ccn2)n1` were 674 nM, 1 nM and 7 nM.
Turning to `C[C@H]1CN(c2cc(C(N)=O)cc(-c3ccnc(NC4CCCCC4)c3)n2)CCN1`, the concentration giving a half-maximal response (EC50) in series [2] was 831 nM. Further, the results for the IC50 in series [1] and in series [3] were 8 nM and 86 nM, respectively.
For the compound `Cn1ccc(Nc2cc(-c3cc(C#N)cc(N4CCNCC4)n3)ccn2)n1`, the EC50 in series [2] amounted to 428 nM. Further, in series [3], the concentration for half-maximal inhibition (IC50) was found to be 68 nM.
For the compound `c1cc(-c2cc(-c3cc[nH]n3)cc(N3CCNCC3)n2)cc(NC2CCCCC2)n1`, the EC50 in [2] was 704 nM. Besides, the IC50 turned out to be 4 nM in [1] and 62 nM in series [3].
Turning to `NC(=O)c1cc(-c2ccnc(NC3CCCCC3)c2)nc(N2CCCC(N)C2)c1` (centres undefined), the EC50 in series [2] is > 1000 nM. For the same compound, the IC50 in [1] came to 14 nM; in series [3], 168 nM.
The corresponding values for `NC(=O)c1cc(-c2ccnc(NC3CCCC3)c2)nc(N2CCNCC2)c1` are 202 nM, 6 nM and 59 nM.
Taken in the same sequence, the figures for `NC(=O)c1cc(-c2ccnc(NC3CCOCC3)c2)nc(N2CCNCC2)c1` were > 1000 nM, 1 nM and 9 nM.
The corresponding values for `NC(=O)c1cc(-c2ccnc(Nc3ccccc3)c2)nc(N2CCNCC2)c1` are 24 nM, 1 nM and 1 nM.
For `c1cc(-c2cc(-c3cn[nH]c3)cc(N3CCNCC3)n2)cc(NC2CCCCC2)n1`, in [2], the EC50 was 17 nM. Besides, the IC50 in series [1] was < 1 nM; in series [3] it was 1 nM.
Take `FC(F)(F)c1cc(-c2ccnc(NC3CCCCC3)c2)nc(N2CCNCC2)c1`: in series [4], the AUC(0-t) (usually exposure summed from dosing to a finite time, without extrapolation to infinity) at 8 h amounted to 0.73 µM·h. For the same compound, the EC50 in [2] is 342 nM. Further, the bioavailability (as a rule, dose-corrected exposure relative to a reference, in per cent) in [5] was 31%. In addition, the peak level in series [6] (Cmax) was 251 nM.
Regarding `NC(=O)c1cc(N[C@H]2CCNC2)nc(-c2ccnc(NC3CCCCC3)c2)c1`, the EC50 in series [2] was > 1000 nM. Besides, the IC50 came out at 68 nM in [1] and 540 nM in series [3].
Regarding `NC(=O)c1cc(-c2ccnc(Nc3ccccc3Cl)c2)nc(N2CCNCC2)c1`, in [2], the concentration giving a half-maximal response (EC50) worked out at 478 nM. For the same compound, the results for the IC50 in [1] and in series [3] were 1 nM and 8 nM, respectively.
Compound `O=C1NCc2c1cc(-c1ccnc(NC3CCCCC3)c1)nc2N1CCNCC1` gave an exposure AUC(0-t) at 8 h in series [4] of 0.1 µM·h. The EC50 in series [2] is > 1000 nM. This compound returned an IC50 in series [1] of 35 nM. Further, the Vd in series [7] turned out to be 35 L/kg. Further, the bioavailability in series [5] was 5%. Besides, the highest level in [6] (Cmax) was 31 nM. Also, the clearance in [8] is 86 mL/min/kg. In addition, in series [9], the half-life (commonly the time needed for the level to fall by half in the phase considered) is 6.2 h.
As to `NC(=O)c1cc(N[C@@H]2CCNC2)nc(-c2ccnc(NC3CCCCC3)c2)c1`, the EC50 in series [2] is > 1000 nM. Further, the results for the concentration for half-maximal inhibition (IC50) in [1] and in series [3] were 2 nM and 18 nM, respectively.
The corresponding values for `CC(C)Nc1cc(-c2cc(C(N)=O)cc(N3CCNCC3)n2)ccn1` are 438 nM, 1 nM and 8 nM.
As for `C[C@@H]1CN(c2cc(C(N)=O)cc(-c3ccnc(NC4CCCCC4)c3)n2)CCN1`, in [2], the concentration giving a half-maximal response (EC50) came out at 679 nM.
As to `FC(F)c1cc(-c2ccnc(NC3CCCCC3)c2)nc(N2CCNCC2)c1`, the half-maximal effective concentration (EC50) in series [2] is 568 nM. In addition, the figures for the concentration for half-maximal inhibition (IC50) in series [1] and in [3] were 17 nM and 76 nM, respectively.
For `CC(C)Nc1cc(-c2cc(-c3cn[nH]c3)cc(N3CCNCC3)n2)ccn1`, the concentration for a half-maximal effect (EC50) in series [2] was found to be 92 nM. Further, the half-maximal inhibitory concentration (IC50) was < 1 nM in series [1] and 2 nM in [3].
Compound `N#Cc1cc(-c2ccnc(Nc3ccccc3)c2)nc(N2CCNCC2)c1` yielded an exposure AUC(0-t) at 8 h in [4] of 1.1 µM·h. Also, in series [2], the concentration giving a half-maximal response (EC50) turned out to be 378 nM. In addition, the half-maximal inhibitory concentration (IC50) in [1] is 5 nM; in [3], 35 nM. In addition, the Vd in series [7] stood at 7.8 L/kg. Besides, in [5], the bioavailability worked out at 18%. Moreover, in series [6], the Cmax (usually the maximum level reached in the sampled fluid or tissue) is 231 nM. The compound further had a clearance in series [8] of 31 mL/min/kg. This compound also gave a half-life in [9] of 3.1 h.
Consider `O=C1NCc2c1cc(N1CCNCC1)nc2-c1ccnc(NC2CCCCC2)c1`, for which the EC50 in series [2] was 115 nM. In [1], this compound registered an IC50 of 1 nM.
As to `NCC1CCN(c2cc(C(N)=O)cc(-c3ccnc(NC4CCCCC4)c3)n2)CC1`, the 50% effective concentration (EC50) in [2] is > 1000 nM. Moreover, the 50% inhibitory concentration (IC50) turned out to be 46 nM in [1] and 212 nM in series [3].
Consider `c1cc(-c2cc(-c3cn[nH]c3)cc(N3CCNCC3)n2)cc(NC2CCOCC2)n1`, for which the half-maximal effective concentration (EC50) in series [2] amounted to 234 nM. The figures for the concentration for half-maximal inhibition (IC50) in series [1] and in series [3] were < 1 nM and 2 nM, respectively.
